Six molecules from PMC10586715 (ACS chemical biology, 2023) can be followed below.

Peptide text beside a SMILES is read from it. * marks the point of attachment. Cbz = O=C(OCc1ccccc1)*

Assay [1] addresses T1, sEH (Homo sapiens, UniProt P34913).
T1 sequence (P34913 1-555): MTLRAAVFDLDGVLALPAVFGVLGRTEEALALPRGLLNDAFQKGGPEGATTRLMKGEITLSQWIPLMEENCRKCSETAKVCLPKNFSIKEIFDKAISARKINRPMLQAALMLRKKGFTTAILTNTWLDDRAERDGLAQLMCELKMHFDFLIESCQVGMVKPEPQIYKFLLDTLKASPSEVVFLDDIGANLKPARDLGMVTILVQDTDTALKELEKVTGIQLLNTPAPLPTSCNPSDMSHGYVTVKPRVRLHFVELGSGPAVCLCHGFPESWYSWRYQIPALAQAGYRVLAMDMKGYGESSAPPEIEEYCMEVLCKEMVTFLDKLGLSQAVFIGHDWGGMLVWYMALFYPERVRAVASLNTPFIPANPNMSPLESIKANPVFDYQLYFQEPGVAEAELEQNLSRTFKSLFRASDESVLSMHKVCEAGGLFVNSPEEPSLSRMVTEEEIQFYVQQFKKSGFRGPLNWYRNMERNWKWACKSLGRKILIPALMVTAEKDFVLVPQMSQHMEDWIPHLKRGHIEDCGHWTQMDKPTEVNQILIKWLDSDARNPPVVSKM
Briefly: sEH degradation in HepG2 cells by immunoblot. Format: cell-based. Conditions: for effect of co-treatment on sEH degradation induced by 1a: co-treatment with 1a, immunoblot.

For assay [2], the target named is T1, sEH. Kind of assay: Residual sEH hydrolase activity of treated HepG2 cells. Format: cell-based. As to conditions: HepG2, 1 μM, 24 h.
The target of assay [3] is T1, sEH. Briefly: Immunofluorescence colocalization of sEH with compartment markers. Conditions: co-treatment with 1a. The class given is cell-based. In short, it runs like this:
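Fixed in 4% paraformaldehyde for 20 min, permeabilised with 0.02% Triton X-100, blocked 1 h at room temperature in 5% goat serum with 1% BSA. Mouse anti-sEH plus rabbit anti-LAMP2 at 4 °C overnight; Alexa Fluor 647/488 secondaries (1:500) for 1 h; DAPI 10 min. Imaged at 20x by high-content imaging, automated analysis. Colocalisation area normalised to cell count.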

Assay [4] concerns the target T1, sEH. Kind of assay: sEH level in CRBN-knockout HEK293T cells. Format: cell-based. The gist of the method: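 CRBN knockout HEK293T cells were maintained in high-glucose (4.5 g/L) DMEM with 10% fetal bovine serum, 100 units/mL penicillin and streptomycin.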
A further assay concerns EPHX2. Briefly: sEH transcription by qRT-PCR. The class given is cell-based, human. In general terms: Real-time PCR tracks product formation cycle by cycle.

As for `N#Cc1ccc(COC[C@H]2O[C@@H](n3c(NCc4ccc(Cl)c(Cl)c4)nc4c(N)ncnc43)[C@H](O)[C@@H]2O)cc1` [VER155008], the “effect of co-treatment on sEH degradation induced by 1a” value (from here on “effect of co-treatment … by 1a”) at sEH [1] was “failed to rescue the sEH degradation”.
As for “trans-4-[4-(3-trifluoromethoxyphenyl-1-ureido)-cyclohexyloxy]-benzoic acid [Compound 1]”, at sEH [1], the “effect of co-treatment … by 1a” value is on record as “counteract the degradation effect”. On sEH [2], the “sEH hydrolase activity after treatment” value was “only slight inhibition”.
Regarding `CO/C1=C\C(C)=C\[C@@H](C)[C@@H](O)[C@@H](C)C/C(C)=C/C=C/[C@H](OC)[C@@H]([C@@H](C)[C@@H](O)[C@H](C)[C@@]2(O)C[C@@H](O)[C@H](C)[C@@H](C(C)C)O2)OC1=O` [BafA1, bafilomycin A1], the “effect of co-treatment … by 1a” value on sEH [1] is listed as “blocked the degradation”. Besides, on sEH [3], the “effect of co-treatment on 1a-promoted sEH colocalization with LAMP2” value was “reversed this trend”.
As to `CC(C)C[C@H](NC(=O)[C@H](Cc1ccccc1)NC(=O)c1cnccn1)B(O)O` [BTZ, bortezomib], on sEH [1], the “effect of co-treatment … by 1a” value is reported as “slightly reversed the sEH degradation induced by 1a but higher concentrations failed to block”. For the same molecule, on sEH [1] (co-treatment with 1e or 2a), the “effect of co-treatment on sEH degradation induced by 1e and 2a” value was “failed to block the degradation”.
With `NS(=O)(=O)OC[C@@H]1C[C@@H](n2ccc3c(N[C@H]4CCc5ccccc54)ncnc32)C[C@@H]1O` [MLN4924], the “effect of co-treatment … by 1a” value at sEH [1] is recorded as “blocked the sEH degradation”.
Take `CC(C)C[C@@H](C=O)NC(=O)[C@H](CC(C)C)NC(=O)[C@H](CC(C)C)NC(=O)OCc1ccccc1` [MG132] (Cbz-Leu-Leu-Leu-aldehyde): the “effect on sEH level in CRBN-knockout cells” value at sEH [4] is recorded as “neither 1a nor MG132 affect sEH level”. Besides, the “effect of co-treatment … by 1a” value at sEH [1] is “failed to block the degradation induced by PROTAC 1a and instead promoted sEH degradation”. Further, the “effect on transcription of sEH” value in the assay with EPHX2 is “did not affect”.
